Values after ≈ are worked out from the molar mass of the structure shown.
Legend:
[1] = system: Pseudomonas aeruginosa PA14; assay: Activity of wild type Pseudomonas aeruginosa PA14 Beta-lactamase assessed as nitrocefin hydrolysis per mg of protein by spectrophotometry
In short: (§1)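 Cells grown to OD600 1.0, pelleted and resuspended in 0.1 M KH2PO4-Na2HPO4 pH 7.0. Crude extract made by two freeze-thaw cycles plus sonication on ice. β-Lactamase read as absorbance change at 485 nm with 50 µM nitrocefin in the same pH 7.0 phosphate buffer. Extract protein measured by BCA against a bovine serum albumin standard.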

[2] = system: Pseudomonas aeruginosa PA14; assay: Activity of Beta-lactamase in Pseudomonas aeruginosa PA14 PA3047 harboring complemented dacB mutant gene assessed as nitrocefin hydrolysis per mg of protein by spectrophotometry; in short: as §1
[3] = system: Pseudomonas aeruginosa PA14; assay: Activity of Beta-lactamase in Pseudomonas aeruginosa PA14 PA4020 harboring mpl mutant gene assessed as nitrocefin hydrolysis per mg of protein by spectrophotometry; in short: as §1
[4] = system: Pseudomonas aeruginosa PA14; assay: Activity of Beta-lactamase in Pseudomonas aeruginosa PA14 PA4020 harboring complemented mpl mutant gene assessed as nitrocefin hydrolysis per mg of protein by spectrophotometry; in short: as §1
[5] = system: Pseudomonas aeruginosa PAO1; assay: Activity of Beta-lactamase in Pseudomonas aeruginosa PAO1 PA4109 harboring ampR mutant gene assessed as nitrocefin hydrolysis per mg of protein by spectrophotometry; in short: as §1
[6] = system: Pseudomonas aeruginosa PAO1; assay: Activity of Beta-lactamase in Pseudomonas aeruginosa PAO1 PA4522 harboring ampD mutant gene assessed as nitrocefin hydrolysis per mg of protein by spectrophotometry; in short: as §1
Pseudomonas aeruginosa [7] = assay: Antimicrobial activity against Pseudomonas aeruginosa PA14 PA5001 harboring mutation in putative glycosyl-transferase by broth microdilution method relative to wild type
Pseudomonas aeruginosa [8] = assay: Antimicrobial activity against wild type Pseudomonas aeruginosa by Etest method
Pseudomonas aeruginosa [9] = assay: Antimicrobial activity against Pseudomonas aeruginosa harboring algU mutant gene by Etest method; assay type: functional
In short: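 Etest MIC. Overnight LB cultures at 37°C were diluted in sterile 0.85% NaCl to about 1 × 10^7 CFU/ml. 100 µl was spread on Mueller-Hinton agar, one strip was placed per plate, and plates were incubated at 37°C for 18 h. Equal cell numbers were seeded per plate, and results were verified in triplicate. PA14 wild type was included in each set as a susceptibility control.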

Pseudomonas aeruginosa [10] = assay: Antimicrobial activity against Pseudomonas aeruginosa harboring mucD mutant gene by Etest method
Pseudomonas aeruginosa [11] = assay: Antimicrobial activity against Pseudomonas aeruginosa harboring pBBR1MCS-3 expressing mucD mutant gene by Etest method

SMILES	Activity [1] [nmol/min]	Activity [2] [nmol/min]	Activity [3] [nmol/min]	Activity [4] [nmol/min]	Activity [5] [nmol/min]	Activity [6] [nmol/min]	fold change (FC) (Pseudomonas aeruginosa [7])	MIC (Pseudomonas aeruginosa [8]) [µg/mL]	MIC (Pseudomonas aeruginosa [9]) [µg/mL]	MIC (Pseudomonas aeruginosa [10]) [µg/mL]	MIC (Pseudomonas aeruginosa [11]) [µg/mL]
CC(C)(O/N=C(\C(=O)N[C@@H]1C(=O)N2C(C(=O)[O-])=C(C[n+]3ccccc3)CS[C@H]12)c1csc(N)n1)C(=O)O [CEFTAZIDIME]	4.9	3.8	96	7.3	111	74	3	–	–	–	–
C[C@@H](O)[C@H]1C(=O)N2C(C(=O)O)=C(SCCNC=N)C[C@H]12 [IMIPENEM ANHYDROUS]	–	–	–	–	–	–	–	0.5 (≈ 1.67 µM)	0.38 (≈ 1.27 µM)	0.25 (≈ 0.835 µM)	0.25 (≈ 0.835 µM)

— ChEMBL document CHEMBL1687778, “Genetic determinants involved in the susceptibility of Pseudomonas aeruginosa to beta-lactam antibiotics” (2010)
